Screening data as filed in PubChem BioAssay.
TPT1 inhibitor – C. albicans TPT1 enzyme inhibition; hit rate 0.81% among 300,000; inhibition, % at 5 µM; recombinant caTPT1, FP RNA substrate dephosphorylation;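 active means inhibition above the mean of all tested compounds plus 3 SD, set per screening campaign, cut at about 24% in these data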;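 further: plate controls were DMSO alone for no effect and ferristatin control at 100 nM for full effect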
Rpn11 block – Rpn11 (human) deubiquitinase inhibition | AID 588493 | hit rate 0.59% among 360,000 | inhibition, % at 20 µM | human 26S proteasome, Ub4-pepOG fluorescence polarization; 20S core pre-blocked with epoxomicin;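 active means inhibition at 20 µM, scaled to each plate's controls, above about 33%, limit read from the data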
Rin1 Abl inh – inhibitors of human Rin1-Abl protein interaction. TR-FRET Rin1/Abl binding, biochemical. hit rate 0.4% among 360,000. AID 588664. inhibition, % at 7.35 µM. P00519+Q13671; in the data active means inhibition above about 5%, passing the limit was not always enough
Neddyl block – cullin neddylation inhibition; P61081+Q13564; TR-FRET cullin neddylation, biochemical; inhibition, % at 25 µM; hit rate 0.58% among 360,000; in the data active means inhibition above about 36%
CSN deneddyl inh – CSN deneddylation inhibition | hit rate 0.38% among 360,000 | Purified CSN, SCF-Nedd8-OG deneddylation, fluorescence polarization | Q92905 | AID 651999 | inhibition, % at 12.5 µM;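 active means pattern-corrected inhibition above about 35%, with an unprinted fluorescence ratio check between 0.5 and 1.5, limit read from the data, passing the limit was not always enough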;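 further: 0% = enzyme with substrate and 100% = substrate without enzyme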
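Schedule: reaction 90 min, room temperature / Assay system: HEK293T-derived human Csn5 enzyme / Input: Csn5 at 0.24 nM final / Measure: inhibition of Csn5 cleavage, % / Control set: substrate-only high control, full reaction low control / Technique: fluorescence polarization of the substrate / Buffer or medium: Tris/NaCl/DTT buffer, pH 7.5 / Reagent: SCFSkp2-Nedd8OG substrate at 10 nM final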
HNF4A DNA FP – change in binding of human HNF4 alpha to DNA. activity change, % at 10 µM. hit rate 0.3% among 360,000. P41235. HNF4a-FITC DNA binding, fluorescence polarization, 1 h; in the data active means activity change above about 30%, passing the limit was not always enough
Target sequence (P41235 whole entry, looked up): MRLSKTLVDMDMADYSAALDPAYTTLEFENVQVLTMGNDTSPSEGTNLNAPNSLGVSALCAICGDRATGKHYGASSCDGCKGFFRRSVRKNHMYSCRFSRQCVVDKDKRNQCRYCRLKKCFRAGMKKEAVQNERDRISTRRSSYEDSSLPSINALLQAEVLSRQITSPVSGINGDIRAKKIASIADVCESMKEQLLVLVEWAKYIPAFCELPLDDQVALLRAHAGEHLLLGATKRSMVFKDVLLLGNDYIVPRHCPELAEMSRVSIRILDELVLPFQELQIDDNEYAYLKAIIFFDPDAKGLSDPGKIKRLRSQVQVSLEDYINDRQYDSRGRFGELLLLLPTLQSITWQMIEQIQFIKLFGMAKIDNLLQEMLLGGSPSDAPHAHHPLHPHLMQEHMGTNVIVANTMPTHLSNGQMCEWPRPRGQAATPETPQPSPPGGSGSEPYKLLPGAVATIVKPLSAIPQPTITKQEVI
TPT1 inh confirm – confirmation of Candida albicans TPT1 inhibitors | recombinant caTPT1, fluorescence polarization, RNase T1 coupled | inhibition, % at 5 µM | AID 2149 | shares compounds with TPT1 inhibitor | hit rate 74% among 2,400;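 active means inhibition above the primary screen limit, the mean inhibition of all tested compounds plus 3 SD, cut at about 25% in these data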
RNase T1 inh – blocks Aspergillus oryzae RNase T1, a TPT1 counter-screen. shares compounds with TPT1 inhibitor. RNase T1 cleavage, fluorescence polarization, 1536-well. inhibition, % at 5 µM. hit rate 83% among 2,400. AID 2153;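 active means inhibition above the solvent-only control well mean plus 3 SD, limit set per screening run, cut at about 23% in these data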;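 further: plate controls were DMSO wells with enzyme for no effect and wells without RNase T1 for full effect; inhibitors block cleavage so intact labeled substrate keeps polarization high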
Target sequence (P00651 whole entry, looked up): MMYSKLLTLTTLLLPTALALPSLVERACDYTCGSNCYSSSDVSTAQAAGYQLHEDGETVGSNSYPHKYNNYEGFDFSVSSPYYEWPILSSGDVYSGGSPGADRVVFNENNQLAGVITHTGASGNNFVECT
Rpn11 inh conf – Rpn11 inhibition confirmation, single concentration | shares compounds with Rpn11 block | purified human 26S proteasome, Ub4-pepOG fluorescence polarization; proteasome pretreated with epoxomicin | inhibition, % at 20 µM | hit rate 29% among 1,900
MMP-2 counter – counter-screen for RPN11 inhibitors: inhibition of human MMP-2; inhibition, % at 20 µM; recombinant MMP-2, FRET peptide cleavage fluorescence; AID 602330; shares compounds with Rpn11 block; hit rate 4% among 1,900;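 further: human MMP-2 activated beforehand with APMA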
Thrombin inh – counter-screen for RPN11 inhibitors: inhibition of bovine thrombin; bovine thrombin cleavage of Ub4-pepOG, fluorescence polarization; hit rate 13% among 1,900; shares compounds with Rpn11 block; inhibition, % at 20 µM; AID 602333;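 active means mean inhibition at least 40% at 20 µM, or signal 3 deviations below plate average, so some actives read negative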;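 further: plate controls were thrombin with DMSO for no effect and buffer wells lacking thrombin for full effect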
* = called active by the depositor; / = not tested or not shown. Shown are actives, neighbours in structure and some others; about 2.4% of the full set was active somewhere. Unless noted, no stated cut-off is given here; in the data, active means inhibition above about 40%; inactive means the rest.

SMILES | TPT1 inhibitor | Rpn11 block | Rin1 Abl inh | Neddyl block | CSN deneddyl inh | HNF4A DNA FP | TPT1 inh confirm | RNase T1 inh | Rpn11 inh conf | MMP-2 counter | Thrombin inh
COc1cc(/C=C(\C#N)C(=O)Nc2ccc3c(c2)OCCO3)ccc1O | 57* | 56* | -2 | -22 | 19 | 7 | 71* | 77* | 2 | 17 | 37
O=C(CCCN1C(=O)/C(=C/c2ccccc2Cl)SC1=S)NNC(=O)c1ccncc1 | -2 | -2 | -5 | -20 | -1 | 1 | / | / | / | / | /
NC(=O)CC(NC(=O)Cc1cccc2ccccc12)c1ccc(NC2CCN(Cc3ccccc3)CC2)c([N+](=O)[O-])c1 (configuration not stated) | 26* | 42* | -3 | -26 | 19 | 8 | 29* | 40* | 24 | -38 | 11
CNC(=O)c1ccc(-c2cc(C(F)(F)F)nn2C)s1 | 0 | 2 | -2 | -2 | -1 | 0 | / | / | / | / | /
O=C(NN=C1CCCCCCCCCCC1)c1ccncc1 | 0 | 5 | 4 | -1 | 4 | 1 | / | / | / | / | /
CC(=O)N1CCc2cc(N=NC3=C(O)CC(C)(C)CC3=O)ccc21 | 27* | 108* | -11 | -128 | 29 | 66* | 46* | 57* | 67* | -29 | 48*
O=C(O)c1ccccc1N/N=C/C1=C(N2CCOCC2)C(=C\c2ccccc2)/CC1 | 25* | 60* | -3 | 35 | 23 | 27 | 93* | 102* | 15 | -34 | -84
O=C1/C(=C/c2ccc([N+](=O)[O-])cc2)C=C(c2ccccc2)N1c1ccccc1 | 35* | 40* | 2 | -17 | 11 | 25 | 12 | 23* | 8 | 17 | -2
CCc1ccc([C@H]2[C@@H]3C(=O)C[C@@H]4C(=O)N(C5CCCCC5)C(=O)[C@@H]4[C@@H]3CN2S(=O)(=O)c2ccc(C)cc2)cc1 | / | 3 | 2 | -2 | -2 | -1 | / | / | / | / | /
CCOC(=O)C1(Cc2ccccc2C)CCCN(Cc2ccc(NC(C)=O)cc2)C1 (configuration not stated) | 2 | 4 | 0 | -1 | -2 | 3 | / | / | / | / | /
COc1ccc(C(=O)c2c(N)sc3c2CCN(C(=O)OC(C)(C)C)C3)cc1 | 30* | 45* | -3 | -13 | 9 | 12 | 13 | 22* | 20 | 17 | 30
Clc1ccc2nc(-c3cccc(Br)c3)c(Cc3ccccc3)n2c1 | / | 20 | 1 | -7 | 15 | 11 | / | / | / | / | /
C=CCn1c(SCC(C)=O)nc2scc(-c3ccco3)c2c1=O | 17 | 8 | 5 | 2 | 24 | -34 | / | / | / | / | /
O=[N+]([O-])c1ccc(N2CCCCC2)s1 | 35* | 54* | -20 | -132 | 24 | 25 | 34* | 46* | 44* | 6 | 35
CCOc1cc(/C=C/C(=O)c2ccc(OC)c(CN3CCOCC3)c2)cc(Br)c1O | 55* | 68* | -4 | -4 | 21 | 5 | 81* | 86* | 72* | 2 | 80*
CN1CCN(C(=O)/C(=C/c2ccc(N(C)C)cc2)NC(=O)c2ccccc2)CC1 | 45* | 49* | 1 | -3 | 24 | -1 | 48* | 58* | 17 | -7 | 5
O=c1c(OC2OC(CO)C(O)C(O)C2OC2OC(CO)C(O)C(O)C2O)c(-c2ccc(O)cc2)oc2cc(O)cc(O)c12 (configuration not stated) | 2 | -14 | 12 | 6 | 2 | 1 | / | / | / | / | /
CCCCN(C(=O)c1ccc(S(=O)(=O)N2CCCC2)cc1)C1CCS(=O)(=O)C1 (configuration not stated) | 1 | -4 | 5 | -2 | -2 | 0 | / | / | / | / | /
CCN(CC)c1ccc(/C=N/NC(=O)c2ccco2)c(O)c1 | 27* | 47* | -4 | 30 | 6 | 14 | 48* | 59* | 16 | -26 | 8
CCOC(=O)C1CCCN(C(=O)Nc2c(-c3ccccc3)noc2C)C1 (configuration not stated) | 1 | -3 | -3 | -8 | -3 | -3 | / | / | / | / | /
COc1cc(/C=C(\C#N)C(=O)N2CCc3ccccc32)ccc1O | 36* | 81* | 2 | -18 | 8 | 0 | 71* | 76* | 11 | -16 | 10
Cc1cc(C(=O)c2cccs2)c(N)s1 | 35* | 53* | -1 | -3 | 24 | 19 | 40* | 49* | 50* | -26 | 39
COc1cc(/C=C(\C#N)C(=O)NCCc2ccccc2)cc(OC)c1O | 76* | 79* | 1 | -40 | 35 | 9 | 104* | 106* | 54* | 3 | 52*
COc1ccccc1/C=C/C=C1N=C(/C=C/c2ccc(Cl)cc2)OC/1=O | 40* | 60* | 2 | 6 | 11 | 7 | 124* | 124* | 11 | -52 | 4
Cc1c(C(=O)N/N=C/c2ccc(O)c(Br)c2)sc(N)c1C#N | 27* | 58* | -6 | 42* | 14 | 23 | 17 | 24* | 54* | 20 | 41*
CCc1ccc(C(=O)NNc2cc(Cl)cc(Cl)c2)cc1 | -1 | 1 | 2 | -1 | -1 | -1 | / | / | / | / | /
N#CC1=C(N)Oc2c(ccc3cccnc23)C1c1ccccc1 (configuration not stated) | -1 | 6 | 1 | 10 | 2 | 0 | / | / | / | / | /
Cc1cccc(C)c1OCc1cc(C(=O)N2CCNC(=O)C2)no1 | -2 | -1 | 2 | -1 | -4 | -3 | / | / | / | / | /
COc1ccc(C2NC(=O)CCC2[N+](=O)[O-])cc1 (configuration not stated) | -4 | -2 | 7 | 4 | -1 | -2 | / | / | / | / | /
COc1cc(/C=C2/C(=O)NN(c3ccccc3)C2=O)cc(Br)c1O | 54* | 48* | 2 | -8 | 13 | 0 | 84* | 103* | 55* | 13 | 52*
